ChEMBL document CHEMBL3352496, “Design, synthesis and evaluation of novel triazole core based P-glycoprotein-mediated multidrug resistance reversal agents” (Bioorg Med Chem, 2014)
pIC50: −log10 of the molar value. Structures can show the parent of a compound that is named as a salt.

Columns and labels:
[1] = Reversal of P-gp-mediated multidrug resistance in human K562/A02 cells assessed as reduction of adriamycin IC50 at 5 uM after 48 hrs by MTT assay; type: cell-based; conditions: K562/A02, 48 h
Procedure, shortened: (§1)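 MTT on K562/A02 cells exposed to a series of adriamycin concentrations, with or without modulator at 5 µM; 0.1% DMSO as solvent control. Reversal fold = adriamycin IC50 without modulator / IC50 with modulator.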

[2] = Resistance factor, ratio of adriamycin IC50 for human K562/A02 cells over-expressing Pgp to adriamycin IC50 for human K562/A02 cells over-expressing Pgp in presence of 5 uM compound; type: functional; procedure, shortened: as §1
[3] = Cytotoxicity against human K562/A02 cells at 5 uM after 48 hrs by MTT assay; type: cell-based; conditions: k562/a02, 48 h
Procedure, shortened: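 Adriamycin-selected K562/A02 cells given test compound alone at 5 µM for 48 h; cytotoxicity scored by MTT as intrinsic growth inhibition.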

[4] = Cytotoxicity against human K562/A02 cells after 48 hrs by MTT assay; type: functional, cell-based; conditions: K562/A02, 48 h

Compound	pIC50 [1]	Ratio IC50 [2]	Activity [3]	pIC50 [4]
COc1ccc(C(=O)Nc2ccccc2OCc2cn(CCN3CCc4cc(OC)c(OC)cc4C3)nn2)cc1OC	5.19	8.4	< 10%	
COc1cc2c(cc1OC)CN(CCn1cc(COc3ccccc3NC(=O)c3ccc(Cl)cc3)nn1)CC2	5.28	10.4	< 10%	
COc1cc2c(cc1OC)CN(CCn1cc(COc3ccccc3NC(=O)c3cccc(Cl)c3)nn1)CC2	4.96	4.9	< 10%	
COc1cc2c(cc1OC)CN(CCn1cc(COc3ccccc3NC(=O)c3ccccc3[N+](=O)[O-])nn1)CC2	4.81	3.5	< 10%	
COc1cccc2c1C(=O)c1c(O)c3c(c(O)c1C2=O)C[C@@](O)(C(=O)CO)C[C@@H]3O[C@H]1C[C@H](N)[C@H](O)[C@H](C)O1 [DOXORUBICIN HYDROCHLORIDE]				4.27
COc1cc2c(cc1OC)CN(CCn1cc(COc3ccccc3NC(=O)c3cnc4ccccc4c3)nn1)CC2	5.05	6.1	< 10%	
COc1cccc(C(=O)Nc2ccccc2OCc2cn(CCN3CCc4cc(OC)c(OC)cc4C3)nn2)c1	5.01	5.6	< 10%	
COc1cc2c(cc1OC)CN(CCn1cc(COc3ccccc3NC(=O)c3ccc4ccccc4n3)nn1)CC2	5.28	10.4	< 10%	
COc1cc2c(cc1OC)CN(CCn1cc(COc3ccccc3NC(=O)c3cccnc3)nn1)CC2	4.72	2.9	< 10%	
COc1cc2c(cc1OC)CN(CCn1cc(COc3ccccc3NC(=O)c3ccccc3)nn1)CC2	4.97	5	< 10%	
COc1cc(OC)cc(C(=O)Nc2ccccc2OCc2cn(CCN3CCc4cc(OC)c(OC)cc4C3)nn2)c1	4.86	3.9	< 10%	
